# Published values from different studies.
# Lines come from different studies, so protocols differ.
# Target: Serine/threonine-protein kinase PAK 4 (PAK4, Homo sapiens, UniProt O96013)
SMILES,test,setting,quantity,result
Nc1cnc(N2CCc3cc(S(=O)(=O)Nc4c(F)cc(Cl)cc4F)cc(N4CCCC4=O)c32)nc1,"cell-free assay, competition with immobilised ligand",1 µM,remaining binding,89%
COc1cc(/C=C/C(=O)CC(=O)/C=C/c2ccc(O)c(OC)c2)ccc1O,"enzyme activity, inhibitor",1 µM,activity vs control,78%
C=CC(=O)Nc1cc(Nc2nccc(Nc3cc(Cl)c(F)cc3C(C)(C)O)n2)c(OC)cc1N1CC[C@@H](N(C)C)C1,"enzyme activity, inhibitor",1 µM,inhibition,5%
Nc1nc(Nc2ccccc2)sc1C(=O)c1c(F)cccc1F,"enzyme activity, inhibitor",10 µM,remaining activity,47%
Cc1c[nH]c2nccc(Oc3c(F)cc(Nc4cc(Cl)nc(N)n4)cc3F)c12,"cell-free assay, competition with immobilised ligand",0.1 µM,remaining binding,100%
CCN(CC)CCNC(=O)c1c(C)[nH]c(/C=C2\C(=O)Nc3ccc(F)cc32)c1C,"enzyme activity, inhibitor",0.3 µM,inhibition,-9%
COc1cc2ncnc(Nc3ccc(F)c(Cl)c3)c2cc1OCCCN1CCOCC1,cell-free assay,0.5 µM,remaining signal,90.2%
CS(=O)(=O)Nc1cccc(-c2csc(NC(=O)CSc3nc4nccnc4c(=O)n3CCc3ccccc3)n2)c1,"enzyme activity, inhibitor",10 µM,inhibition,4%
CCc1ccccc1C(=O)Nc1n[nH]c2c(C)c(F)c(C3C(C#N)=C(C)N(C)C(C)=C3C#N)cc12,"cell-free assay, competition with immobilised ligand",1 µM,remaining binding,100%
CNC(=O)c1cc(Oc2ccc(NC(=O)Nc3ccc(Cl)c(C(F)(F)F)c3)cc2)ccn1,"enzyme activity, inhibitor",0.3 µM,inhibition,-11%
COc1cc(Nc2cnc(C#N)c(O[C@H](C)CN(C)C)n2)ncc1-c1cnn(C)c1,"enzyme activity, inhibitor, radiometric",10 µM,remaining activity,70%
Cc1[nH]c(/C=C2\C(=O)Nc3ccc(F)cc32)c(C)c1C(=O)N[C@H]1CCN(C(=O)N(C)C)C1,"enzyme activity, inhibitor",1 µM,remaining activity,105%
Cc1cc(NC(=O)c2cccc3cc(-c4cccc5[nH]nc(N)c45)ccc23)ccc1F,"enzyme activity, inhibitor",0.1 µM,activity vs control,97%
N#CCCc1ccc2c(c1)-c1[nH]c3ccc([N+](=O)[O-])cc3c1CC(=O)N2,cell-free assay,0.5 µM,remaining signal,86.4%
CN(c1ccnc(CNc2nc(Nc3ccc4c(c3)CC(=O)N4)ncc2C(F)(F)F)n1)S(C)(=O)=O,"cell-free assay, competition with immobilised ligand",1 µM,remaining binding,52%
COc1cc(-c2cc(-c3ccc(N4CCNCC4)cc3)cnc2C)cc(OC)c1OC,"enzyme activity, inhibitor",1 µM,inhibition,4%
COc1cc(-c2cn(C3CCc4c(F)cccc4N(CC(F)(F)F)C3=O)nn2)ccc1-n1cnc(C)c1 (stereo not shown),"cell-free assay, competition with immobilised ligand",1 µM,remaining binding,99%
CC(C)(O)[C@H]1CC[C@H](Nc2ccc3ncc(-c4cccc(C(F)(F)F)c4)n3n2)CC1,"enzyme activity, inhibitor",1 µM,remaining activity,98%
CN(c1ncccc1CNc1nc(Nc2ccc3c(c2)CC(=O)N3)ncc1C(F)(F)F)S(C)(=O)=O,"enzyme activity, inhibitor",1 µM,inhibition,88.5%
COc1cc2c(N3CCN(C(=O)Nc4ccc(OC(C)C)cc4)CC3)ncnc2cc1OCCCN1CCCCC1,cell-free assay,0.5 µM,remaining signal,103%
Cc1ccc(Nc2nccc(N(C)c3ccc4c(C)n(C)nc4c3)n2)cc1S(N)(=O)=O,"enzyme activity, inhibitor",10 µM,inhibition,35%
CC1=C(C#N)C(c2ccc3c(c2)c(NC(=O)c2ccccc2C)nn3C)C(C#N)=C(C)N1,"cell-free assay, competition with immobilised ligand",1 µM,remaining binding,100%
O=C1NC(=O)c2cc(Nc3ccc(F)cc3)c(Nc3ccc(F)cc3)cc21,cell-free assay,0.5 µM,remaining signal,95.1%
Cc1sc(C(=O)NC2COC2)cc1-n1cc(NC(=O)Nc2c(F)cccc2Cl)cn1,"enzyme activity, inhibitor",10 µM,remaining activity,106%
CC(C)(C)c1nc2c(s1)c1nc(N)ncc1c1ccc(NS(=O)(=O)c3c(F)cccc3F)c(F)c12,"enzyme activity, inhibitor, radiometric",1 µM,remaining activity,86%
CCN(CC)CCNC(=O)c1c(C)[nH]c(/C=C2\C(=O)Nc3ccc(F)cc32)c1C,"enzyme activity, inhibitor",1 µM,remaining activity,82%
Cn1c(=O)n(-c2ccc(C(C)(C)C#N)cc2)c2c3cc(-c4cnc5ccccc5c4)ccc3ncc21,"enzyme activity, inhibitor",10 µM,remaining activity,87%
CCC(=O)N[C@H]1CC[C@@H](C(=O)N(C)c2ccc(-c3nc4ccccc4o3)cc2)C1,"cell-free assay, competition with immobilised ligand",1 µM,remaining binding,100%
CSc1nc(C)c(-c2ccnc(Nc3ccc(N4CCOCC4)cc3)c2)[nH]1,"enzyme activity, inhibitor",10 µM,inhibition,-3.9%
CSc1cccnc1N1CCN(Cc2nc3ccccc3[nH]2)CC1,"cell-free assay, competition with immobilised ligand",1 µM,remaining binding,100%
FC(F)c1nc2ccccc2n1-c1nc(N2CCOCC2)nc(N2CCOCC2)n1,"enzyme activity, inhibitor",10 µM,remaining activity,92%
CCN(CC)c1ccc(C2=NNC(=O)CC2C)cc1[N+](=O)[O-] (stereo not shown),"enzyme activity, inhibitor",10 µM,remaining activity,98%
FC(F)(F)Oc1cccc(-c2cnc3ccc(-c4ccncc4)nn23)c1,"enzyme activity, inhibitor, radiometric",5 µM,activity vs control,64%
COc1cc(Cl)c(C(=O)N[C@@H](CN[C@H]2CC[C@@H](N)CC2)Cc2ccc(C#N)cc2)cc1-c1ccc(CN[C@H](C)c2ccc(C)cc2)o1,"enzyme activity, inhibitor",1 µM,remaining activity,102%
